Consider 4 molecules from ChEMBL document CHEMBL4184124, “Progress in antischistosomal N,N'-diaryl urea SAR” (Bioorg Med Chem Lett, 2018).

Series [1] relates to Schistosoma mansoni. Description: Antischistosomal activity against Schistosoma mansoni cercariae infected in NMRI mouse assessed as reduction in worm burden at 100 mg/kg, po administered as single dose via gavage measured after 21 days relative to control. The class given is functional. On the set-up: scale not given: the % may be the effect or the level left. The method, boiled down:
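Infected mice given a single 100 mg/kg oral dose; efficacy read as worm burden reduction (%).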

The test system of series [2] is Schistosoma mansoni. In words: Antischistosomal activity against Schistosoma mansoni Liberian cercariae measured after 72 hrs by microscopic analysis. It is filed as functional, organism-based. The method, boiled down:
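Newly transformed schistosomula prepared from cercariae, first screened at 10 µM as a gate. Active compounds then went through a concentration titration to derive IC50 values.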

The subject of series [3] is Schistosoma mansoni. Description: Antischistosomal activity against Schistosoma mansoni infected in NMRI mouse assessed as reduction in worm burden at 400 mg/kg, po administered as single dose measured after 14 days relative to control. The class given is functional. Further details: scale not given: the % may be the effect or the level left.
Series [4] can be described thus: Half-life in mouse at 46.3 mg/kg, po. The class given is ADME, organism-based. The following applies: in vivo.
Series [5] can be described thus: Cmax in mouse at 46.3 mg/kg, po. It is filed as ADME, organism-based. Further details: dose 46.3 mg/kg, route oral. The following applies: in vivo.
A short description of series [6]: Kinetic solubility of the compound in phosphate buffer at pH 6.5 by nephelometric method. As to conditions: read-out: Kinetic_solubility. The class given is physicochemical. The procedure, abridged:
(§1)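 DMSO stocks spiked into pH 6.5 phosphate buffer or 0.01 M HCl (approx. pH 2.0); nephelometry gave a solubility concentration range.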

The nature of series [7]: Kinetic solubility of the compound in 0.01M HCl at pH 2 by nephelometric method. It is filed as physicochemical. As to conditions: read-out: Kinetic_solubility. The procedure, abridged: as §1
Series [8] is described as follows: Intrinsic clearance in human liver microsomes assessed per mg protein after 60 mins in presence of NADPH generating system. It is filed as ADME, microsome. As to conditions: 1 h.
Series [9] in a line: Intrinsic clearance in mouse liver microsomes assessed per mg protein after 60 mins in presence of NADPH generating system. The class given is ADME, microsome. As to conditions: 1 h. In general terms: Microsomes from liver hold many membrane-bound enzymes, among them those of drug oxidation.
The test system of series [10] is Schistosoma mansoni. Description: Antischistosomal activity against newly transformed stage of Schistosoma mansoni measured after 72 hrs by microscopic analysis. The class given is functional, organism-based. The procedure, abridged: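 Newly transformed schistosomula were first screened at 10 µM; compounds that killed them were then run as a concentration titration to derive IC50 values.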

The subject of series [11] is Schistosoma mansoni. Description: Antischistosomal activity against adult stage of Schistosoma mansoni measured after 72 hrs by microscopic analysis. The class given is functional, organism-based.
In series [12] the test system is Schistosoma mansoni. In words: Antischistosomal activity against newly transformed stage of Schistosoma mansoni assessed as parasite death at 10 uM. It is filed as functional, organism-based. The procedure, abridged:
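Newly transformed schistosomula exposed at 10 µM as a screen for killing; active compounds then titrated to give IC50.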

A further series has as its system HFF. In words: Cytotoxicity against HFF. It is filed as cell-based. The following applies: Homo sapiens.
The next series deals with U2OS. Description: Cytotoxicity against human U2OS cells. The class given is cell-based.
The next series concerns HEK293. In words: Cytotoxicity against HEK293 cells. It is filed as cell-based. The following applies: Homo sapiens.
Series [13] is described as follows: Cytotoxicity against human HC04 cells. The class given is cell-based.
Series [14] can be described thus: Drug uptake in Swiss mouse plasma at 100 mg/kg, po administered as single dose via gavage measured after 4 to 48 hrs by LC-MS analysis. It is filed as ADME, organism-based. The following applies: in vivo. The procedure, abridged:
(§2)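 Single 100 mg/kg oral dose given to non-infected male Swiss outbred mice; plasma sampled over 48 h post-dose; n=2 mice per time point, mean values. AUC taken to last measured concentration.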

Series [15] can be described thus: Cmax in Swiss mouse at 100 mg/kg, po administered as single dose via gavage by LC-MS analysis. As to conditions: in vivo. Further details: dose 100 mg/kg, route oral. The class given is ADME, organism-based. The procedure, abridged:
as §2

A short description of series [16]: Tmax in Swiss mouse at 100 mg/kg, po administered as single dose via gavage by LC-MS analysis. The class given is ADME, organism-based. The following applies: in vivo. The procedure, abridged: as §2
The nature of series [17]: Half-life in Swiss mouse at 100 mg/kg, po administered as single dose via gavage by LC-MS analysis. The class given is ADME, organism-based. As to conditions: in vivo. The procedure, abridged:
as §2

A short description of series [18]: AUC (0 to last) in Swiss mouse at 100 mg/kg, po administered as single dose via gavage by LC-MS analysis. It is filed as ADME, organism-based. Further details: dose 100 mg/kg, time 0 - last, route oral. As to conditions: in vivo. The method, boiled down: as §2
The nature of series [19]: Octanol-[…] partition coefficient, log D of the compound at pH 7.4 by RP-HPLC method.
Series [20] deals with Schistosoma mansoni. Description: Antischistosomal activity against Schistosoma mansoni cercariae infected in NMRI mouse assessed as reduction in worm burden at 80 mg/kg, po administered as four consecutive dose via gavage measured after 21 days relative to control. Further details: scale not given: the % may be the effect or the level left. It is filed as functional. The method, boiled down: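 Infected mice given four consecutive 80 mg/kg oral doses; efficacy read as worm burden reduction (%).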

Series [21] is described as follows: Drug uptake in Swiss mouse plasma at 100 mg/kg, po administered as single dose via gavage measured after 2 hrs by LC-MS analysis. As to conditions: in vivo. The class given is ADME, organism-based. The method, boiled down: as §2
A short description of series [22]: Plasma concentration in Swiss mouse at 100 mg/kg, po administered as single dose via gavage measured up to 48 hrs by LC-MS analysis. It is filed as ADME, organism-based. The procedure, abridged:
as §2

Values after ≈ are worked out from the molar mass of the structure shown. Active and inactive are the calls of the source.

In general, IC50 refers to the concentration needed to halve the response being measured. As a reminder, the half-life is the time needed for the level to fall by half in the phase considered. In general, Cmax refers to the maximum level reached in the sampled fluid or tissue. Turning to `O=C(Nc1ccc(Cl)c(Cl)c1)Nc1ccc(Cl)c(Cl)c1`, the Activity was 0% in the series with Schistosoma mansoni [1] and 53% in the series on Schistosoma mansoni [3]. This molecule yielded an IC50 in the series with Schistosoma mansoni [2] of 800 nM. This molecule also had a half-life in [4] of 282 min. Besides, in series [5], the highest level (Cmax) was 4.4 µM.
For orientation: Tmax means the time from dosing to the highest level. A word on the AUC(0-t): it is the area under the concentration-time curve up to a stated or last time point. The term chromatographic logD denotes a lipophilicity value derived from retention on a column. Regarding `O=C(Nc1ccnc(C(F)(F)F)c1)Nc1ccnc(C(F)(F)F)c1`, the solubility kinetic in [6] and in [7] was 12.5 to 25 µg/mL (≈ 35.7 to 71.4 µM) throughout. Besides, the CLH in series [8] and in [9] was < 7 µL/min/mg throughout. In addition, the half-inhibitory concentration (IC50) was 2400 nM in the series with Schistosoma mansoni [10]; 880 nM in the series with Schistosoma mansoni [11]; > 100 µM in the series on HFF; > 100 µM in the series on U2OS; > 100 µM with HEK293; > 100 µM in series [13]. The result in the series with Schistosoma mansoni [12] was Active. The Drug uptake result in [14] is “Active”. Moreover, the highest level in series [15] (Cmax) was 40 µM. Further, the time of peak concentration (Tmax) in series [16] worked out at 4 h. For the same molecule, the half-life in series [17] was 600 min. Further, in series [18], the AUC(0-t) was found to be 953 µM·h. Further, in the series with Schistosoma mansoni [1], the Activity is recorded as 20%. Also, in series [19], the chromatographic logD is 3.
With `O=C(Nc1ccnc(C(F)(F)F)c1)Nc1ccc(F)c(C(F)(F)F)c1`, the solubility kinetic in series [6] and in series [7] was 3.1 to 6.3 µg/mL (≈ 8.44 to 17.2 µM) throughout. Besides, the CLH in series [8] and in [9] was < 7 µL/min/mg throughout. Besides, the IC50 in the series on Schistosoma mansoni [10] was 740 nM; in the series with Schistosoma mansoni [11], 660 nM; in the series on HFF it was 71 µM; in the series on U2OS it was > 100 µM; with HEK293, > 100 µM; in series [13], > 100 µM. The outcome in the series with Schistosoma mansoni [12] was Active. The Drug uptake entry in [14] is “Active”. The molecule also showed a Cmax in [15] of 56 µM. In series [16], the Tmax was determined as 7.5 h. Also, the half-life in series [17] is 1080 min. Besides, the AUC(0-t) in series [18] was 1490 µM·h. In addition, the Activity with Schistosoma mansoni [1] is reported as 50%; in the series on Schistosoma mansoni [20] it was 53%. In addition, in series [19], the chromatographic logD is 3.8.
Take `O=C(Nc1ccc(F)c(C(F)(F)F)c1)Nc1ccc(F)c(C(F)(F)F)c1`: in [7], the solubility kinetic was < 1.6 µg/mL. In addition, the figures for the CLH in [8] and in series [9] were 10 µL/min/mg and 7 µL/min/mg, respectively. The half-maximal inhibitory concentration (IC50) is 150 nM in the series with Schistosoma mansoni [10]; 190 nM with Schistosoma mansoni [11]; 57 µM in the series with HFF; > 100 µM with U2OS; > 100 µM in the series on HEK293; > 100 µM in [13]. In addition, the outcome with Schistosoma mansoni [12] was Active. Besides, in series [21], the Drug uptake entry is reported as “Active”. Besides, the concentration at 48 h in series [22] was > 1000 nM. Also, the Cmax in series [15] was 31 µM. Moreover, the Tmax in series [16] amounted to 4 h. Besides, the half-life in [17] is 660 min. In [18], this molecule had an AUC(0-t) of 394 µM·h. Further, the Activity in the series on Schistosoma mansoni [1] was 40%. This molecule had a chromatographic logD in [19] of 4.5.
